Measurements pooled from the literature.
Target: Mitogen-activated protein kinase kinase kinase 5 (MAP3K5, Homo sapiens, UniProt Q99683)
Sequence (Q99683 1-1374, as in one of the studies): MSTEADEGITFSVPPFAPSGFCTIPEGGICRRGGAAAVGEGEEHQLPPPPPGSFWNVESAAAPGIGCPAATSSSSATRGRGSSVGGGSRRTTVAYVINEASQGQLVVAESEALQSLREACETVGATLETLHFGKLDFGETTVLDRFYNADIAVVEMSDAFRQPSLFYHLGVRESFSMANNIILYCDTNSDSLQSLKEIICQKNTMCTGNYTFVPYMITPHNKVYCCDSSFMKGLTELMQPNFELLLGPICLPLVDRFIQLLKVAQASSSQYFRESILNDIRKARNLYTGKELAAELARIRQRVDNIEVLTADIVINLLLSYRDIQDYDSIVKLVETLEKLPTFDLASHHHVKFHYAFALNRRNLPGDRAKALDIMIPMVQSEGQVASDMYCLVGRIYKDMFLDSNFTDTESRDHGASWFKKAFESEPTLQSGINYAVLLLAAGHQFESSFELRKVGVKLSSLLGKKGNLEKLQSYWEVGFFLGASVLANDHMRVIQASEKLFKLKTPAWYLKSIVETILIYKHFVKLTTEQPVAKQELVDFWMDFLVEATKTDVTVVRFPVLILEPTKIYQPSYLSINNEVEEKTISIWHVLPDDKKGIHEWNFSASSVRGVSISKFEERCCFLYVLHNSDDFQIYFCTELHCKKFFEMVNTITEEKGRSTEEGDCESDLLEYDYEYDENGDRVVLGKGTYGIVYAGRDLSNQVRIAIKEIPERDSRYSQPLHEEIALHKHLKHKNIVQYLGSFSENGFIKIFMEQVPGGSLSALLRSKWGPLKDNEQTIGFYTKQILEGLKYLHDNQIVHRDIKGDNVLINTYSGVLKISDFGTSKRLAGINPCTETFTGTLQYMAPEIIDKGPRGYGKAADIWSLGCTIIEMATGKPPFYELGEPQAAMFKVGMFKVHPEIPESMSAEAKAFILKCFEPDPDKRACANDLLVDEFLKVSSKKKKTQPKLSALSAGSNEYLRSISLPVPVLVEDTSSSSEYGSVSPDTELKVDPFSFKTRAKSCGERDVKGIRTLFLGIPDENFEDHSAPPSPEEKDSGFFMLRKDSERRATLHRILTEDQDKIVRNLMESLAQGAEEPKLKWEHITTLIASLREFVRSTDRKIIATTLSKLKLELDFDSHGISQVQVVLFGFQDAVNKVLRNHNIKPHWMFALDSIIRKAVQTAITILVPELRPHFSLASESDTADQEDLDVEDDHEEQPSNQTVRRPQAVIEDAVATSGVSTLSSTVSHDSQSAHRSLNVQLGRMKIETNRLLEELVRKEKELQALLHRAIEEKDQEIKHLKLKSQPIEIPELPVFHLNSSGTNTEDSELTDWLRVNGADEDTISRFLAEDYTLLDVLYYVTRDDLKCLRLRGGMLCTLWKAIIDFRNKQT

CC1(C)NC(=O)c2[nH]c3c(Cl)c(Cl)ccc3c2C1C#N (stereo not drawn) — ΔTm (thermal stability; DSF; 10 µM): 1.6 °C
Cc1cc(NC(=O)c2cccc3cc(-c4cccc5[nH]nc(N)c45)ccc23)ccc1F — activity vs control (enzyme activity; inhibitor; 0.1 µM): 109%
N#CCCc1ccc2c(c1)-c1[nH]c3ccc([N+](=O)[O-])cc3c1CC(=O)N2 — remaining signal (cell-free assay; 0.5 µM): 101%
c1ccc(CNc2nc(N3CCOc4ccccc43)nc3c2CCCC3)cc1 — inhibition (target engagement in cells; inhibitor; chemoproteomics; 20 mM): -10.3%
FC(F)(F)Oc1cccc(-c2cnc3ccc(-c4ccncc4)nn23)c1 — activity vs control (enzyme activity; inhibitor; radiometric; 5 µM): 104%
Cc1ccc(NC(=O)c2ccc(C)c(C(F)(F)F)c2)cc1C#Cc1nn(C2CCC(O)CC2)c2ncnc(N)c12 (stereo not drawn) — remaining signal (cell-free assay; 10 µM): 127%
CN1CC(Oc2cnc(C#N)cc2-c2ccn3nc(NC(=O)C4CC4)cc3c2)C1 — inhibition (enzyme activity; inhibitor; 1 µM): -2%
COc1cccc2c(NCc3ccccc3)nc(-n3c(N)nc4ccccc43)nc12 — inhibition (target engagement in cells; inhibitor; chemoproteomics; 20 mM): -7.6%
CC(C)(C)c1nc(-c2cccc(NS(=O)(=O)c3c(F)cccc3F)c2F)c(-c2ccnc(N)n2)s1 — remaining activity (enzyme activity; inhibitor; radiometric; 1 µM): 98%
COc1cc(Nc2cnc(C#N)c(O[C@H](C)CN(C)C)n2)ncc1-c1cnn(C)c1 — remaining activity (enzyme activity; inhibitor; radiometric; 1 µM): 95%
CN1CCC2(CC1)NC(=O)c1c(c3ccc(Cl)c(Cl)c3n1C)C2C#N (racemic) — ΔTm (thermal stability; DSF; 10 µM): 0.3 °C
Nc1ncnc2occ(-c3ccc(NC(=O)Nc4cc(C(F)(F)F)ccc4F)cc3)c12 — remaining signal (cell-free assay; inhibitor; 20 µM): 7.8%
CNCc1ccccc1-c1csc([C@@H](C)Nc2nc(C)nc3cc(OC)c(OC)cc23)c1 — remaining binding (cell-free assay; competition with immobilised ligand; 1 µM): 91%
Cc1cnc(NC2CCOCC2)nc1-n1cnc(C(=O)NC(CN)c2cc(F)cc(Cl)c2)c1 (stereo not drawn) — remaining activity (enzyme activity; inhibitor; radiometric; 1 µM): 105%
CS(=O)(=O)N1CCCC(NC(=O)[C@H](CCC2CCCCC2)NC(=O)c2ccc(CNc3ncnc4c3nnn4-c3ccccc3)cc2)C1 (stereo partly drawn) — remaining binding (cell-free assay; competition with immobilised ligand; 0.1 µM): 100%
CNCc1ccc(-c2cc(-c3nc(-c4ccc(S(=O)(=O)C(C)C)cc4)cnc3N)on2)cc1 — inhibition (enzyme activity; inhibitor; 0.4 µM): 0%
O=C(Nc1cnn(-c2csc(C(=O)NC3COC3)c2)c1)Nc1ccccc1Cl — remaining activity (enzyme activity; inhibitor; 5 µM): 91.2%
NS(=O)(=O)c1cc(NC(=O)Cc2ccccc2)ccc1Oc1cccc(Cl)c1 — remaining binding (cell-free assay; competition with immobilised ligand; 1 µM): 100%
Cc1sc(C(=O)NC2COC2)cc1-n1cc(NC(=O)Nc2c(F)cccc2Cl)cn1 — remaining activity (enzyme activity; inhibitor; 10 µM): 94%
Cn1c(=O)n(-c2ccc(C(C)(C)C#N)cc2)c2c3cc(-c4cnc5ccccc5c4)ccc3ncc21 — remaining activity (enzyme activity; inhibitor; 10 µM): 106%
N#CC1c2c([nH]c3c(Cl)c(Cl)ccc23)C(=O)NC12CCCCC2 (racemic) — ΔTm (thermal stability; DSF; 10 µM): 0.6 °C
CNC(=O)c1cc(Oc2ccc(NC(=O)Nc3ccc(Cl)c(C(F)(F)F)c3)cc2)ccn1 — inhibition (enzyme activity; inhibitor; 10 µM): 9%
COc1ccc2c(c1)O[C@H](c1ccc(OC)c(OC)c1)C[C@@H]2NC(=O)C1(c2ccc3c(c2)OC(F)(F)O3)CC1 — remaining binding (cell-free assay; competition with immobilised ligand; 1 µM): 100%
CCCS(=O)(=O)Nc1ccc(F)c(C(=O)c2c[nH]c3ncc(-c4ccc(Cl)cc4)cc23)c1F — inhibition (enzyme activity; inhibitor; 1 µM): < 10%
Cc1ccc(Nc2nccc(N(C)c3ccc4c(C)n(C)nc4c3)n2)cc1S(N)(=O)=O — inhibition (enzyme activity; inhibitor; 10 µM): 5%
COc1cc(/C=C/C(=O)CC(=O)/C=C/c2ccc(O)c(OC)c2)ccc1O — activity vs control (enzyme activity; inhibitor; 1 µM): 101%
CCN(CC)CCNC(=O)c1c(C)[nH]c(/C=C2\C(=O)Nc3ccc(F)cc32)c1C — inhibition (enzyme activity; inhibitor; 10 µM): 38%
Cn1nc(C(=O)NCc2ccc(C(=O)O)cc2)cc1-c1ccc2[nH]ccc2c1 — remaining binding (cell-free assay; competition with immobilised ligand; 0.1 µM): 86%
Cn1c2c(c3ccc(Cl)c(Cl)c31)C(C#N)C1(CCN(C(=O)OC(C)(C)C)CC1)NC2=O (racemic) — ΔTm (thermal stability; DSF; 10 µM): 0 °C
CCN1CCN(Cc2ccc(NC(=O)c3ccc(C)c(/C=C/c4cnc5[nH]ccc5c4OC)c3)cc2C(F)(F)F)CC1 — inhibition (target engagement in cells; inhibitor; chemoproteomics; A-375; 0.5 µM): -26.3%
CN(C)c1ncnc(-c2ccc3nc(Nc4cc(CN5CCN(C(=O)CC(F)(F)F)CC5)ccn4)[nH]c3c2)c1Cl — remaining binding (cell-free assay; competition with immobilised ligand; 1 µM): 100%
O=C1Nc2ccc(Cl)cc2C1=Cc1cc(Cl)c(O)c(Cl)c1 — remaining signal (cell-free assay; 0.5 µM): 106%
c1ccc(N2CCN(Cc3nc4ccccc4[nH]3)CC2)nc1 — remaining binding (binding; competition with immobilised ligand; 1 µM): 93%
CCN1CCN(Cc2ccc(NC(=O)c3ccc(C)c(Oc4ccnc5[nH]ccc45)c3)cc2C(F)(F)F)CC1 — inhibition (target engagement in cells; inhibitor; chemoproteomics; A-375; 5 µM): -27.1%
CC(C)CC(=O)N1CCc2nc(-c3ccc(Br)cc3)nc(N(C)Cc3ccccc3)c2C1 — remaining binding (cell-free assay; competition with immobilised ligand; 0.1 µM): 91%
Cn1c2c(c3ccc(Cl)c(Cl)c31)C(C#N)C1(CCOCC1)NC2=O (stereo not drawn) — ΔTm (thermal stability; DSF; 10 µM): 0.4 °C
